# Reference: ChEMBL document CHEMBL1155135, “Effect of Lamivudine on the plasma and intracellular pharmacokinetics of apricitabine, a novel nucleoside reverse transcriptase inhibitor, in healthy volunteers” (Antimicrob Agents Chemother, 2007)
# Key:
# [1] = Cmax in healthy human at 300 mg, po administered once daily for 4 days; type: ADME, organism-based; design: dose 300 mg, route oral; conditions: in vivo
# Outline: (§1)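 Healthy volunteers took each regimen in random order for 4 days, with washouts of at least 7 days. The day-4 morning dose followed a fast of at least 10 h. Plasma was drawn predose and 0.5–36 h after dosing, and urine was collected to 36 h; both were assayed by validated HPLC. Cmax/Tmax were read from the curves. CLT/F = dose/AUC, CLR = 24-h urinary amount/AUC0-24, Vz/F = dose/(λz·AUC), t1/2 = ln2/λz.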
# [2] = Tmax in healthy human at 300 mg, po administered once daily for 4 days; type: ADME, organism-based; conditions: in vivo; outline: as §1
# [3] = AUC (0 to 24 hrs) in healthy human at 300 mg, po administered once daily for 4 days; type: ADME, organism-based; design: dose 300 mg, time < 24 hr, route oral; conditions: plasma; outline: as §1
# [4] = Cmax in healthy human at 300 mg, po once daily coadministered with 600 mg, po apricitabine twice daily for 4 days; type: ADME, organism-based; design: dose 300 mg, route oral; conditions: in vivo; outline: as §1
# [5] = Tmax in healthy human at 300 mg, po once daily coadministered with 600 mg, po apricitabine twice daily for 4 days; type: ADME, organism-based; conditions: in vivo; outline: as §1
# [6] = AUC (0 to 24 hrs) in healthy human at 300 mg, po once daily coadministered with 600 mg, po apricitabine twice daily for 4 days; type: ADME, organism-based; design: time < 24 hr, dose 300 mg, route oral; conditions: plasma; outline: as §1
# Homo sapiens [7] = assay: Tmax in healthy human PBMC assessed as intracellular apricitabine triphosphate level at 300 mg, po administered once daily for 4 days; type: ADME, organism-based; conditions: in vivo, 96 h, in the assay text read “lamivudine” for “apricitabine”
# Outline: (§2)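 PBMC were isolated from triplicate day-4 blood samples taken 2, 4, 8, 12 and 24 h after the morning dose, then extracted in 70/30 methanol-Tris-HCl pH 7.4. Triphosphates were separated by anion-exchange SPE with KCl washes, eluted with 500 mM KCl, and dephosphorylated with alkaline phosphatase at 37°C. Quantitation used HPLC-MS/MS with a labelled triphosphate internal standard; LLOQ 0.0592 pmol/10^6 cells. Cmax/Tmax were read by inspection; t1/2 = ln2/λz.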
# Homo sapiens [8] = assay: Tmax in healthy human PBMC assessed as intracellular apricitabine triphosphate level at 300 mg, po once daily coadministered with 600 mg, po apricitabine twice daily for 4 days; type: ADME, organism-based; conditions: in vivo, 96 h; outline: as §2
# Homo sapiens [9] = assay: Cmax in healthy human PBMC assessed as intracellular apricitabine triphosphate level per 10^6 cells at 300 mg, po once daily coadministered with 600 mg, po apricitabine twice daily for 4 days; type: ADME, organism-based, Blood; design: dose 300 mg, route oral; conditions: in vivo, 96 h; outline: as §2
# Homo sapiens [10] = assay: Cmin in healthy human PBMC assessed as intracellular apricitabine triphosphate level per 10^6 cells at 300 mg, po once daily coadministered with 600 mg, po apricitabine twice daily for 4 days; type: ADME, organism-based; conditions: in vivo, 96 h
# Homo sapiens [11] = assay: Cmax in healthy human PBMC assessed as intracellular lamivudine triphosphate level per 10^6 cells at 300 mg, po administered once daily for 4 days; conditions: in vivo, 96 h
# Homo sapiens [12] = assay: Cmin in healthy human PBMC assessed as intracellular lamivudine triphosphate level per 10^6 cells at 300 mg, po administered once daily for 4 days; conditions: in vivo, 96 h
# Homo sapiens [13] = assay: AUC (0 to 12 hrs) in healthy human PBMC assessed as intracellular lamivudine triphosphate level per 10^6 cells at 300 mg, po administered once daily for 4 days; conditions: in vivo
# Homo sapiens [14] = assay: AUC (0 to 12 hrs) in healthy human PBMC assessed as intracellular lamivudine triphosphate level per 10^6 cells at 300 mg, po once daily coadministered with 600 mg, po apricitabine twice daily for 4 days; conditions: in vivo
# [15] = Cmax in healthy human at 600 mg, po administered twice daily for 4 days; type: ADME, organism-based; design: dose 600 mg, route oral; conditions: in vivo; outline: as §1
# [16] = Tmax in healthy human at 600 mg, po administered twice daily for 4 days; type: ADME, organism-based; conditions: in vivo; outline: as §1
# [17] = AUC (0 to 24 hrs) in healthy human at 600 mg, po administered twice daily for 4 days; type: ADME, organism-based; design: dose 600 mg, time < 24 hr, route oral; conditions: plasma; outline: as §1
# [18] = Apparent total oral clearance in healthy human at 600 mg, po administered twice daily for 4 days; type: ADME, organism-based; conditions: in vivo; outline: as §1
# [19] = Renal clearance in healthy human at 600 mg, po administered twice daily for 4 days; type: ADME, organism-based, Kidney; conditions: in vivo, read-out: CL_renal (converted); outline: as §1
# Homo sapiens [20] = assay: Volume of distribution at steady state in healthy human at 600 mg, po administered twice daily for 4 days; type: ADME, organism-based; conditions: in vivo, 96 h; outline: as §1
# [21] = Apparent terminal half life in healthy human at 600 mg, po administered twice daily for 4 days; type: ADME, organism-based; conditions: in vivo; outline: as §1
# [22] = Cmax in healthy human at 600 mg, po twice daily coadministered with 300 mg, po Lamivudine once daily for 4 days; type: ADME, organism-based; design: dose 600 mg, route oral; conditions: in vivo; outline: as §1
# [23] = Tmax in healthy human at 600 mg, po twice daily coadministered with 300 mg, po Lamivudine once daily for 4 days; type: ADME, organism-based; conditions: in vivo; outline: as §1
# [24] = AUC (0 to 24 hrs) in healthy human at 600 mg, po twice daily coadministered with 300 mg, po Lamivudine once daily for 4 days; type: ADME, organism-based; design: dose 600 mg, time < 24 hr, route oral; conditions: plasma; outline: as §1
# Homo sapiens [25] = assay: Apparent total oral clearance in healthy human at 600 mg, po twice daily coadministered with 300 mg, po Lamivudine once daily for 4 days; type: ADME, organism-based; conditions: in vivo, 96 h; outline: as §1
# Homo sapiens [26] = assay: Renal clearance in healthy human at 600 mg, po twice daily coadministered with 300 mg, po Lamivudine once daily for 4 days; type: ADME, organism-based, Kidney; conditions: in vivo, 96 h; outline: as §1
# Homo sapiens [27] = assay: Volume of distribution at steady state in healthy human at 600 mg, po twice daily coadministered with 300 mg, po Lamivudine once daily for 4 days; type: ADME, organism-based; conditions: in vivo, 96 h; outline: as §1
# [28] = Apparent terminal half life in healthy human at 600 mg, po twice daily coadministered with 300 mg, po Lamivudine once daily for 4 days; type: ADME, organism-based; conditions: in vivo; outline: as §1
# Homo sapiens [29] = assay: Tmax in healthy human PBMC assessed as intracellular apricitabine triphosphate level at 600 mg, po administered twice daily for 4 days; type: ADME, organism-based; conditions: in vivo, 96 h; outline: as §2
# Homo sapiens [30] = assay: Cmax in healthy human PBMC assessed as intracellular apricitabine triphosphate level per 10^6 cells at 600 mg, po administered twice daily for 4 days; type: ADME, organism-based, Blood; design: dose 600 mg, route oral; conditions: in vivo, 96 h; outline: as §2
# Homo sapiens [31] = assay: Cmin in healthy human PBMC assessed as intracellular apricitabine triphosphate level per 10^6 cells at 600 mg, po administered twice daily for 4 days; type: ADME, organism-based; conditions: in vivo, 96 h
# Homo sapiens [32] = assay: Ratio of Cmax to Cmin in healthy human PBMC assessed as intracellular apricitabine triphosphate level per 10^6 cells at 600 mg, po administered twice daily for 4 days; type: ADME, organism-based; conditions: in vivo, 96 h
# Homo sapiens [33] = assay: AUC (0 to 12 hrs) in healthy human PBMC assessed as intracellular apricitabine triphosphate level per 10^6 cells at 600 mg, po administered twice daily for 4 days; type: ADME, organism-based; design: dose 600 mg, time < 12 hr, route oral; conditions: in vivo; outline: as §2
# Homo sapiens [34] = assay: Half life in healthy human PBMC assessed as intracellular apricitabine triphosphate level per 10^6 cells at 600 mg, po administered twice daily for 4 days; type: ADME, organism-based; conditions: in vivo, 96 h; outline: as §2
# Homo sapiens [35] = assay: Tmax in healthy human PBMC assessed as intracellular apricitabine triphosphate level at 600 mg, po twice daily coadministered with 300 mg, po Lamivudine once daily for 4 days; type: ADME, organism-based; conditions: in vivo, 96 h; outline: as §2
# Homo sapiens [36] = assay: Cmax in healthy human PBMC assessed as intracellular apricitabine triphosphate level per 10^6 cells at 600 mg, po twice daily coadministered with 300 mg, po Lamivudine once daily for 4 days; type: ADME, organism-based, Blood; design: dose 600 mg, route oral; conditions: in vivo, 96 h; outline: as §2
# Homo sapiens [37] = assay: Cmin in healthy human PBMC assessed as intracellular apricitabine triphosphate level per 10^6 cells at 600 mg, po twice daily coadministered with 300 mg, po Lamivudine once daily for 4 days; type: ADME, organism-based; conditions: in vivo, 96 h
# Homo sapiens [38] = assay: Ratio of Cmax to Cmin in healthy human PBMC assessed as intracellular apricitabine triphosphate level per 10^6 cells at 600 mg, po twice daily coadministered with 300 mg, po Lamivudine once daily for 4 days; type: ADME, organism-based; conditions: in vivo, 96 h
# Homo sapiens [39] = assay: AUC (0 to 12 hrs) in healthy human PBMC assessed as intracellular apricitabine triphosphate level per 10^6 cells at 600 mg, po twice daily coadministered with 300 mg, po Lamivudine once daily for 4 days; type: ADME, organism-based; design: time < 12 hr, dose 600 mg, route oral; conditions: in vivo; outline: as §2
# Homo sapiens [40] = assay: Half life in healthy human PBMC assessed as intracellular apricitabine triphosphate level per 10^6 cells at 600 mg, po twice daily coadministered with 300 mg, po Lamivudine once daily for 4 days; type: ADME, organism-based; conditions: in vivo, 96 h; outline: as §2
smiles,measurement,setting,value
Nc1ccn([C@@H]2CS[C@H](CO)O2)c(=O)n1 [LAMIVUDINE],Cmax,[1],3980 ng/mL
same,Tmax,[2],1 h
same,AUC at 24 h,[3],15700 ng·h/mL
same,Cmax,[4],3810 ng/mL
same,Tmax,[5],1.02 h
same,AUC at 24 h,[6],15500 ng·h/mL
same,Tmax,Homo sapiens [7],4.76 h
same,Tmax,Homo sapiens [8],3.9 h
same,Cmax,Homo sapiens [9],9.91 pmol/10^6cells
same,Cmin_PBMC,Homo sapiens [10],4.52 pmol/10^6cells
same,Cmax,Homo sapiens [11],9.83 pmol/10^6cells
same,Cmin_PBMC,Homo sapiens [12],4.35 pmol/10^6cells
same,AUC,Homo sapiens [13],154 pmol·h/10^6 cells
same,AUC,Homo sapiens [14],161 pmol·h/10^6 cells
Nc1ccn([C@H]2CO[C@@H](CO)S2)c(=O)n1 [APRICITABINE],Cmax,[15],7430 ng/mL
same,Tmax,[16],1.76 h
same,AUC at 24 h,[17],70900 ng·h/mL
same,CL/F,[18],283 mL/min
same,CL renal at 96 h,[19],192 mL/min
same,Vdss,Homo sapiens [20],67.7 L
same,half-life,[21],2.72 h
same,Cmax,[22],7110 ng/mL
same,Tmax,[23],1.55 h
same,AUC at 24 h,[24],65600 ng·h/mL
same,CL/F,Homo sapiens [25],18.3 L/h
same,CL renal,Homo sapiens [26],12.2 L/h
same,Vdss,Homo sapiens [27],67.9 L
same,half-life,[28],2.6 h
same,Tmax,Homo sapiens [29],3.52 h
same,Cmax,Homo sapiens [30],1.66 pmol/10^6cells
same,Cmin_PBMC,Homo sapiens [31],0.6 pmol/10^6cells
same,Ratio,Homo sapiens [32],3.28
same,AUC,Homo sapiens [33],13.3 pmol·h/10^6 cells
same,t1/2,Homo sapiens [34],6.22 h
same,Tmax,Homo sapiens [35],3.14 h
same,Cmax,Homo sapiens [36],0.257 pmol/10^6cells
same,Cmin_PBMC,Homo sapiens [37],0.078 pmol/10^6cells
same,Ratio,Homo sapiens [38],3.54
same,AUC,Homo sapiens [39],1.98 pmol·h/10^6 cells
same,t1/2,Homo sapiens [40],5.06 h
